Key:
Canis familiaris [1] = assay: Total time in minutes elapsed from the initiation of the change until return to the pretest value of blood pressure in coronary sinus of anesthetized dog at intravenous dosage of 10 mg/kg; assay type: functional, Canis lupus familiaris
Canis familiaris [2] = assay: Total time in minutes elapsed from the initiation of the change until return to the pretest value of heart rate in coronary sinus of anesthetized dog at intravenous dosage of 10 mg/kg; assay type: functional, Canis lupus familiaris
Canis familiaris [3] = assay: Total time in minutes elapsed from the initiation of the change until return to the pretest value of oxygen partial pressure in coronary sinus of anesthetized dog at intravenous dosage of 10 mg/kg; assay type: functional, Canis lupus familiaris
How it was run: (§1)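 Open-chest anesthetized dogs given compound by intravenous injection. Coronary sinus PO2 was monitored, and duration was the total time in minutes from the onset of the change until return to the pretest value.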

Canis familiaris [4] = assay: Tested for the percent increase in aortic blood pressure (BP) in open chest anesthetized dog at intravenous dosage of 10.00 mg/kg; assay type: functional, Canis lupus familiaris, Artery
How it was run: (§2)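 Open-chest anesthetized dogs, compound given iv at the stated dose. Aortic blood pressure is reported as the change from the control (pre-dose) value. Other set-up follows the group's earlier cardiovascular protocol.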

Canis familiaris [5] = assay: Tested for percent increase in coronary sinus partial pressure of oxygen (PO2) in open chest anesthetized dog at intravenous dosage of 10.00 mg/kg; assay type: functional, Canis lupus familiaris
[6] = Lethal dose in mice after intraperitoneal administration; assay type: toxicity, organism-based; settings: mouse, in vivo, ip
How it was run: (§3)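 Male and female mice, three per dose group, were given the compound by the stated route in increments of 0.5 log doses. The LD50 was estimated as an approximate value.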

[7] = Lethal dose in mice after peroral administration; assay type: toxicity, organism-based; settings: mouse, in vivo, po; how it was run: as §3
Canis familiaris [8] = assay: Total time in minutes elapsed from the initiation of the change until return to the pretest value of blood pressure in coronary sinus of anesthetized dog at intravenous dosage of 1 mg/kg; assay type: functional, Canis lupus familiaris
Canis familiaris [9] = assay: Total time in minutes elapsed from the initiation of the change until return to the pretest value of heart rate in coronary sinus of anesthetized dog at intravenous dosage of 1 mg/kg; assay type: functional, Canis lupus familiaris
Canis familiaris [10] = assay: Total time in minutes elapsed from the initiation of the change until return to the pretest value of oxygen partial pressure in coronary sinus of anesthetized dog at intravenous dosage of 1 mg/kg; assay type: functional, Canis lupus familiaris; how it was run: as §1
Canis familiaris [11] = assay: Tested for percent increase in coronary sinus partial pressure of oxygen (PO2) in open chest anesthetized dog at intravenous dosage of 1.00 mg/kg; assay type: functional, Canis lupus familiaris
Canis familiaris [12] = assay: Tested for the percent increase in aortic blood pressure (BP) in open chest anesthetized dog at intravenous dosage of 1.00 mg/kg; assay type: functional, Canis lupus familiaris, Artery; how it was run: as §2
Canis familiaris [13] = assay: Total time in minutes elapsed from the initiation of the change until return to the pretest value of blood pressure in coronary sinus of anesthetized dog at intravenous dosage of 0.1 mg/kg; assay type: functional, Canis lupus familiaris
Canis familiaris [14] = assay: Total time in minutes elapsed from the initiation of the change until return to the pretest value of heart rate in coronary sinus of anesthetized dog at intravenous dosage of 0.1 mg/kg; assay type: functional, Canis lupus familiaris
Canis familiaris [15] = assay: Total time in minutes elapsed from the initiation of the change until return to the pretest value of oxygen partial pressure in coronary sinus of anesthetized dog at intravenous dosage of 0.1 mg/kg; assay type: functional, Canis lupus familiaris
Canis familiaris [16] = assay: Tested for percent increase in coronary sinus partial pressure of oxygen (PO2) in open chest anesthetized dog at intravenous dosage of 0.10 mg/kg; assay type: functional, Canis lupus familiaris; settings: dose 0.1 mg/kg
Canis familiaris [17] = assay: Tested for the percent increase in aortic blood pressure (BP) in open chest anesthetized dog at intravenous dosage of 0.10 mg/kg; assay type: functional, Canis lupus familiaris, Artery; settings: dose 0.1 mg/kg; how it was run: as §2
Canis familiaris [18] = assay: tested for the percent increase in heart rate (HR) in open chest anesthetized dog at intravenous dosage of 0.10 mg/kg; assay type: functional, Canis lupus familiaris; settings: dose 0.1 mg/kg
Canis familiaris [19] = assay: Total time in minutes elapsed from the initiation of the change until return to the pretest value of blood pressure in coronary sinus of anesthetized dog at intravenous dosage of 0.01 mg/kg; assay type: functional, Canis lupus familiaris
Canis familiaris [20] = assay: Total time in minutes elapsed from the initiation of the change until return to the pretest value of heart rate in coronary sinus of anesthetized dog at intravenous dosage of 0.01 mg/kg; assay type: functional, Canis lupus familiaris
Canis familiaris [21] = assay: Total time in minutes elapsed from the initiation of the change until return to the pretest value of oxygen partial pressure in coronary sinus of anesthetized dog at intravenous dosage of 0.01 mg/kg; assay type: functional, Canis lupus familiaris
Canis familiaris [22] = assay: Tested for percent increase in coronary sinus partial pressure of oxygen (PO2) in open chest anesthetized dog at intravenous dosage of 0.01 mg/kg; assay type: functional, Canis lupus familiaris
Canis familiaris [23] = assay: Tested for the percent increase in aortic blood pressure (BP) in open chest anesthetized dog at intravenous dosage of 0.01 mg/kg; assay type: functional, Canis lupus familiaris, Artery; how it was run: as §2

Cc1cccc(C)c1NC(=O)[C@H]1OC(n2cnc3c(N)ncnc32)[C@H](O)[C@@H]1O (some centres undefined)
Duration (Canis familiaris [1]): 30 min
Duration (Canis familiaris [2]): 5 min
Duration (Canis familiaris [3]): 30 min
BP (Canis familiaris [4]): 13%
PO2 (Canis familiaris [5]): 15%
LD50 [6]: > 1000 mg/kg
LD50 [7]: > 1000 mg/kg

Nc1ncnc2c1ncn2C1O[C@H](C(=O)N2CCCCC2)[C@@H](O)[C@H]1O (some centres undefined)
Duration (Canis familiaris [1]): 20 min
Duration (Canis familiaris [2]): 30 min
Duration (Canis familiaris [3]): 8 min
BP (Canis familiaris [4]): 7%
PO2 (Canis familiaris [5]): 52%
LD50 [6]: > 1000 mg/kg
LD50 [7]: > 1000 mg/kg

CCOC(=O)CNC(=O)[C@H]1OC(n2cnc3c(N)ncnc32)[C@H](O)[C@@H]1O (some centres undefined)
Duration (Canis familiaris [1]): 30 min
Duration (Canis familiaris [2]): 11 min
Duration (Canis familiaris [3]): 30 min
BP (Canis familiaris [4]): 6%
PO2 (Canis familiaris [5]): 9%
LD50 [6]: > 300 mg/kg
LD50 [7]: > 300 mg/kg

COc1ccccc1N1CCN(C(=O)[C@H]2OC(n3cnc4c(N)ncnc43)[C@H](O)[C@@H]2O)CC1 (some centres undefined)
Duration (Canis familiaris [1]): 60 min
Duration (Canis familiaris [2]): 60 min
Duration (Canis familiaris [3]): 15 min
BP (Canis familiaris [4]): 7%
PO2 (Canis familiaris [5]): 107%
LD50 [6]: > 300 mg/kg
LD50 [7]: > 300 mg/kg

C=CCNC(=O)[C@H]1O[C@@H](n2cnc3c(N)ncnc32)[C@H]2OC(C)(C)OC12 (some centres undefined)
Duration (Canis familiaris [8]): 30 min
Duration (Canis familiaris [9]): 5 min
Duration (Canis familiaris [10]): 0 min
PO2 (Canis familiaris [11]): 0%
BP (Canis familiaris [12]): 14%
LD50 [6]: > 1000 mg/kg
LD50 [7]: > 1000 mg/kg

Nc1ncnc2c1ncn2C1O[C@H](C(=O)NCc2ccco2)[C@@H](O)[C@H]1O (some centres undefined)
Duration (Canis familiaris [8]): 20 min
Duration (Canis familiaris [9]): 20 min
Duration (Canis familiaris [10]): 20 min
PO2 (Canis familiaris [11]): 22%
BP (Canis familiaris [12]): 1%

CC1(C)OC2[C@@H](C(=O)NC3CC3)O[C@@H](n3cnc4c(N)ncnc43)[C@H]2O1 (some centres undefined)
Duration (Canis familiaris [1]): 1 min
Duration (Canis familiaris [2]): 1 min
Duration (Canis familiaris [3]): 60 min
BP (Canis familiaris [4]): 26%
PO2 (Canis familiaris [5]): 9%
LD50 [6]: > 300 mg/kg
LD50 [7]: > 300 mg/kg

CCCONC(=O)[C@H]1OC(n2cnc3c(N)ncnc32)[C@H](O)[C@@H]1O (some centres undefined)
Duration (Canis familiaris [13]): 13 min
Duration (Canis familiaris [14]): 3 min
Duration (Canis familiaris [15]): 60 min
PO2 (Canis familiaris [16]): 52%
BP (Canis familiaris [17]): 1%
HR (Canis familiaris [18]): 6%
LD50 [6]: 200 mg/kg
LD50 [7]: > 1000 mg/kg

Nc1ncnc2c1ncn2[C@@H]1O[C@H](C(=O)NC2CCC2)[C@@H](O)[C@H]1O
Duration (Canis familiaris [19]): 90 min
Duration (Canis familiaris [20]): 48 min
Duration (Canis familiaris [21]): 90 min
PO2 (Canis familiaris [22]): 79%
LD50 [6]: 2 mg/kg
LD50 [7]: 5 mg/kg

Nc1ncnc2c1ncn2[C@@H]1O[C@H](C(=O)NC2CC2)[C@@H](O)[C@H]1O
Duration (Canis familiaris [19]): 150 min
Duration (Canis familiaris [20]): 150 min
Duration (Canis familiaris [21]): 150 min
PO2 (Canis familiaris [22]): 136%
LD50 [6]: 2 mg/kg
LD50 [7]: 5 mg/kg

C=CCNC(=O)[C@H]1OC(n2cnc3c(N)ncnc32)[C@H](O)[C@@H]1O (some centres undefined)
Duration (Canis familiaris [19]): 0 min
Duration (Canis familiaris [20]): 0 min
Duration (Canis familiaris [21]): 20 min
PO2 (Canis familiaris [22]): 129%
BP (Canis familiaris [23]): 0%
LD50 [6]: 200 mg/kg
LD50 [7]: > 1000 mg/kg

C=CCN(CC=C)C(=O)[C@H]1OC(n2cnc3c(N)ncnc32)[C@H](O)[C@@H]1O (some centres undefined)
Duration (Canis familiaris [8]): 0 min
Duration (Canis familiaris [9]): 0 min
Duration (Canis familiaris [10]): 40 min
PO2 (Canis familiaris [11]): 66%
BP (Canis familiaris [12]): 0%
LD50 [6]: > 300 mg/kg
LD50 [7]: > 300 mg/kg

CCNC(=O)[C@H]1O[C@@H](n2cnc3c(N)ncnc32)[C@H](O)[C@@H]1O [NECA]
Duration (Canis familiaris [19]): 120 min
Duration (Canis familiaris [20]): 345 min
Duration (Canis familiaris [21]): 345 min
PO2 (Canis familiaris [22]): 250%
LD50 [6]: 0.5 mg/kg
LD50 [7]: 5 mg/kg

CN(C)CCNC(=O)[C@H]1OC(n2cnc3c(N)ncnc32)[C@H](O)[C@@H]1O (some centres undefined)
Duration (Canis familiaris [1]): 15 min
Duration (Canis familiaris [2]): 15 min
Duration (Canis familiaris [3]): 2 min
BP (Canis familiaris [4]): 5%
PO2 (Canis familiaris [5]): 13%
LD50 [6]: 20 mg/kg
LD50 [7]: 500 mg/kg

— ChEMBL document CHEMBL1121608, “Modification of the 5' position of purine nucleosides. 2. Synthesis and some cardiovascular properties of adenosine-5'-(N-substituted)carboxamides” (J Med Chem, 1980)
